From PubChem
Lmaj promast: inhibitors of Leishmania major promastigote growth; 200,000 compounds, 9% hits; Leishmania major promastigotes, resazurin fluorescence viability; AID 1063; inhibition, % at 10 µM;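 further: promastigotes grown with compound for 44 hours at 28 °C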
Diaphorase inh: inhibits diaphorase or chemically oxidizes, flagging diaphorase assay artifacts. diaphorase resazurin-to-resorufin fluorescence, NADH, 16 min; bacterial (C. kluyveri) enzyme, not human. inhibition, % at 20 µM. 190,000 compounds, 0.69% hits. AID 1217;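 active means primary screen inhibition at 20 µM above a set limit, cut at about 50% in these data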;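 further: plate controls were DMSO with full reaction for no effect and wells lacking NADH for full effect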
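Assay system – diaphorase enzyme from Clostridium kluyveri · Amount – diaphorase 0.14 U/mL (working solution) · Times – reaction incubation of 16 min at room temperature · Controls – No-NADH positive control and DMSO neutral control · Signal – resorufin fluorescence 544/590 nm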
Redox H2O2 prof: compounds producing H2O2 with reducing agent – biochemical, NIH compound library profiling, artefact control for MLSCN library redox annotation, primary screen. activation, % at 10 µM. 200,000 compounds, 0.03% hits. DTT-dependent redox cycling H2O2, phenol red/HRP absorbance; 100% = 100 µM peroxide control, 0% = buffer;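 active means activation of at least 50% relative to the plate's high and low controls in the primary single-dose screen; inactive means activation below 50%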;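 further: compound incubated with DTT at 0.8 mM final as the reducing agent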
PfG6PD inh: PfG6PD (Plasmodium falciparum) enzyme inhibition; PfGluPho enzyme, NADPH resazurin-diaphorase fluorescence; inhibition, % at 20 µM; 350,000 compounds, 0.78% hits;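 active means inhibition reaching at least a set limit at 20 µM in the primary screen, cut at about 59% in these data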;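 further: 0% = DMSO wells with substrate and 100% = DMSO wells lacking glucose-6-phosphate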
Diaphorase act: counter-screen for diaphorase-based assays: diaphorase activators and chemical reducers; Diaphorase/resazurin coupled assay, resorufin fluorescence, 16 min; active compounds read high; 1 = vehicle wells, 0 = NADH-free wells; activation factor at 20 µM; 190,000 compounds, 0.005% hits; AID 1229;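 active means diaphorase activity raised at least twofold by the compound at 20 µM; inactive means activation factor below 2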
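Assay system: bacterial diaphorase enzyme (C. kluyveri) / Input: enzyme 0.07 U/mL final / Medium: 50 mM HEPES pH 7.4 with 4.542 mM MgCl2, 0.005% Tween 20 / Doses: single compound dose of 20 µM, 1% DMSO final / Incubation: 16 min enzyme reaction, ambient temperature / Signal: fluorescence, excitation 544 nm and emission 590 nm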
G6PDH counter: counter-screen for G6PDH assay hits: L. mesenteroides G6PDH inhibition; inhibition, % at 5 µM; 200,000 compounds, 0.12% hits; Purified L. mesenteroides G6PDH, diaphorase/resazurin coupled fluorescence, 45 min
Active calls of the source: *; nt = no result given. The entries come from a sample that favours hits as a whole. Unless noted, no stated cut-off is given here; in the data, active means inhibition above about 50%; inactive means the rest.

SMILES	Lmaj promast	Diaphorase inh	Redox H2O2 prof	PfG6PD inh	Diaphorase act	G6PDH counter
COc1ccc(/C=C/C(=O)c2ccc(C(=O)/C=C/c3ccc(OC)c(OC)c3)cc2)cc1OC	nt	nt	nt	13.1	nt	nt
O=C(c1ccco1)N1CCC2CC1c1c(Cl)cccc12 (stereo not given)	nt	nt	nt	7.7	nt	nt
C[C@@H]1CN([C@@H](C)CO)C(=O)CCCn2nncc2CO[C@H]1CN(C)C(=O)OCc1ccccc1	nt	nt	nt	3.5	nt	nt
COc1ccc(-c2csc(NC(=O)c3ccc(OCC(=O)N4CCOCC4)c(OC)c3)n2)cc1	35.8	22.7	0.1	13.7	0.8	-2.0
COc1cc(OC)cc(C(=O)NCCC(=O)NCCc2ccc(OC)c(OC)c2)c1	56.8*	11.2	0.2	6.5	0.9	12.2
COc1cccc(NC(=S)N(CCN2CCCCC2)Cc2ccco2)c1	14.8	12.1	0.4	-3.0	0.9	0.5
COC(=O)c1sc(NC(=O)CSc2nc3cccnc3n2C2CCCCC2)nc1C	60.8*	34.8	-3.5	-7.2	0.7	3.0
O=C1/C(=C/c2ccncc2)SC(=S)N1C1CCCCC1	10.7	11.5	0.7	3.5	0.9	0.0
COCCn1c(SCC(=O)NC2CCCC2)nc2c(c1=O)SCC2	nt	nt	nt	-17.9	nt	nt
Cc1cc(C)c2oc(-c3cccc(NC(=O)c4ccc(F)cc4)c3)nc2c1	65.3*	3.9	-1.1	1.8	1	1.7
Cc1cc(Cl)n2c(nc3cc(F)c(F)cc32)c1C#N	90.7*	15.6	-0.1	4.7	0.8	1.2
CCN(CC)C(=O)CSc1nnc(-c2ccc(S(=O)(=O)N3CCCC3)cc2)o1	98.9*	-6.3	0.3	-16.3	1.1	2.5
O=C(COC(=O)CN1C(=O)NC2(CCCC2)C1=O)NCc1ccc(Cl)cc1Cl	nt	nt	nt	-16.3	nt	nt
CCC1(C)Cc2ccccc2-c2[nH][nH]c(=O)c21 (stereo not given)	1.2	20.9	-1.7	6.1	0.8	1.6
O=C(c1ccc(Cl)cc1)C(Cn1cncn1)C(Sc1ccccc1)c1ccccc1 (stereo not given)	91.8*	21.2	-16.6	-6.4	0.8	-0.3
S=C(Nc1cccc(Cl)c1Cl)N1CCCC1	nt	nt	nt	5.1	nt	nt
COCCCNc1nc(-c2ccncc2)nc2ccccc12	30.3	11.7	-0.8	13.6	0.9	-4.9
COc1ccc(OC)c(-c2csc(NC(=O)CSc3ccccc3)n2)c1	77.2*	31.2	0.0	9.2	0.7	48.8
C/C(=N/NC(=O)Nc1ccccc1)c1ccc(C)cc1	50.7*	9.1	1.2	-2.1	0.9	-5.0
O=C(Nc1nnc(-c2ccccc2Cl)o1)c1ccc(S(=O)(=O)N2CCCCCC2)cc1	98.8*	10.0	3.3	-51.5	0.9	1.7
Cc1ccc(S(=O)(=O)Nc2ccccc2CNc2ccccn2)cc1	58.8*	10.9	-0.2	41.5	0.9	-3.5
COc1ccc(CNC(=O)c2noc(C(C)C)c2[N+](=O)[O-])cc1	54.2*	0.0	-0.5	-13.4	1	-5.0
Cc1ccc(C(=O)CC(=O)c2ccccc2C)c(O)c1	nt	nt	nt	-16.3	nt	nt
CC(/C=C/c1cccc([N+](=O)[O-])c1)=N\NC(=O)c1ccncc1	55.4*	12.9	-0.2	-7.8	0.9	5.6
Cc1noc(C)c1S(=O)(=O)N1CCC(C(=O)NC2CCN(Cc3ccccc3)CC2)CC1	88.9*	6.4	0.3	-13.7	0.9	4.6
SMILES	Lmaj promast	Diaphorase inh	Redox H2O2 prof	PfG6PD inh	Diaphorase act	G6PDH counter
CCN(C(=O)COC(=O)/C=C/c1c(C)nn(-c2ccccc2)c1C)c1c(N)n(Cc2ccccc2)c(=O)[nH]c1=O	nt	nt	nt	-3.5	nt	nt
O=C(Nc1ccn(-c2ccccc2)n1)c1ccc(S(=O)(=O)N2CCCCCC2)cc1	66.5*	31.4	-0.6	18.6	0.7	2.1
CC(/C=C/c1ccc(OCc2ccccc2)cc1)=N\O	83.2*	10.2	0.1	5.3	0.9	8.0
c1ccc(C2CCC(N3CCN(c4ccccc4)CC3)CC2)cc1 (stereo not given)	nt	nt	nt	-0.3	nt	nt
COc1ccc(C(C(=O)NC2CCCCC2)N(C(=O)CCl)c2ccc(Cl)cc2)cc1 (stereo not given)	100.3*	0.0	0.2	-3.2	1	-6.5
Cc1ccc(C)c(C2C(C#N)=C(N)Oc3cc(C)oc(=O)c32)c1 (stereo not given)	-3.8	6.3	0.9	-23.9	0.9	6.4
CCOc1ccccc1CN(CCc1ccc2c(c1)OCO2)Cc1ccccn1	82.5*	27.4	2.1	0.9	0.7	-3.0
O=C(CCNc1cccc(Cl)c1)c1ccco1	83.2*	13.3	-2.1	-8.1	0.9	-0.7
CCCCCC(=O)Nc1nc(C)c(-c2csc(Nc3ccccc3OCC)n2)s1	51.6*	18.3	-4.8	11.9	0.8	4.5
O=C(COC(=O)CCc1nc2ccccc2s1)NC(=O)NCc1ccco1	3.9	0.9	0.2	-4.6	1	6.0
COc1ccccc1Cc1nc2ccccc2n1S(=O)(=O)c1ccc(Cl)cc1	75.5*	4.9	0.8	15.5	1	18.9
O=C(N1CCN(c2ccccc2)CC1)C12CC3CC(CC(C3)C1)C2	95.2*	9.6	2.7	7.4	0.9	8.2
CCCc1[nH][nH]c(=O)c1C(c1cccc(Cl)c1)C(C#N)C#N (stereo not given)	14.8	25.0	1.8	10.6	0.8	2.8
CCOC(=O)c1cc(C#N)c(N2CCN(C)CC2)nc1-c1ccccc1	89.2*	-15.7	-0.5	-8.3	1.2	4.1
CC(=O)n1cc([C@H]2C=C(C(=O)N3CCN(Cc4ccccc4)CC3)O[C@@H](OCc3ccc(CO)cc3)C2)c2ccccc21	31.1	51.6*	0.0	17.6	0.5	19.6
Cc1ccccc1NCc1nc2ccccc2n1C	nt	nt	nt	-0.1	nt	nt
CCCCNc1ccc2c3c(cccc13)C(=O)N(CCCC)C2=O	nt	nt	nt	19.5	nt	nt
COc1ccc2c(c1)-c1c(ssc1=S)C(C)(C)N2	21.1	20.1	2.6	20.9	0.8	4.6
NS(=O)(=O)c1ccc(N2N=C(c3ccccc3)CC2c2ccc(F)cc2)cc1 (stereo not given)	98.3*	31.1	1.6	42.8	0.7	-20.2
C[n+]1cn(Cc2ccc(C#N)cc2)c2ccccc21	nt	nt	nt	-8.1	nt	nt
COc1ccc(CCNC(=O)CSc2nc3ccccc3o2)cc1	-6.5	19.2	0.1	-18.9	0.8	-5.5
C=CC#CC[N+]1(CC#Cc2ccccc2)CCOCC1	-6.6	-47.0	-0.6	71.7*	1.5	1.1
COC(=O)c1[nH]c2ccccc2c1NC(=O)CN1CCN(C/C=C/c2ccccc2)CC1	63.6*	12.9	3.4	9.2	0.9	12.7
O=C(N/N=C/c1ccccn1)c1cccs1	77.2*	2.0	-0.1	-0.4	1	17.8
